Experimental data pooled from the literature.
Each line is one published result; the experiments were not run side by side.
Target: Serine/threonine-protein kinase NIM1 (NIM1K, Homo sapiens, UniProt Q8IY84)

C[C@H]1CCN(c2nccc(-c3cnn4ncccc34)n2)C1 — remaining binding (binding; 1 µM): 82%
COc1cccc(CNC(=O)c2nc3scc(COCc4ccc(C(=O)O)cc4)c3c(=O)[nH]2)c1 — remaining binding (cell-free assay; competition with immobilised ligand; 1 µM): 100%
C[C@@H](c1ccc(-n2cnc3c(N)ncnc32)cc1)N1CCc2nn(C)c(Cc3ccccc3)c2C1=O — remaining binding (binding; competition with immobilised ligand; 0.1 µM): 67%
Cc1nc(C2CCN(C(=O)c3ccc(OC(F)(F)F)cc3N)CC2)c2ncc(N3CCN(C)CC3)cc2n1 — remaining binding (cell-free assay; competition with immobilised ligand; 1 µM): 89%
O=C(c1ccc(Nc2ncc(Cl)c(-c3ccc(Cl)s3)n2)cc1)N1CCC(N2CCCC2)CC1 — remaining binding (binding; competition with immobilised ligand; 1 µM): 6.3%
O=C(NCC1CCOCC1)c1n[nH]cc1NC(=O)c1c(F)cccc1F — remaining binding (binding; competition with immobilised ligand; 1 µM): 97%
CN(C)c1ncc(F)c(-c2cnn3ncccc23)n1 — remaining binding (binding; 1 µM): 69%
COc1ccc2c(c1)O[C@H](c1ccc(OC)c(OC)c1)C[C@@H]2NC(=O)C1(c2ccc3c(c2)OC(F)(F)O3)CC1 — remaining binding (cell-free assay; competition with immobilised ligand; 1 µM): 84%
CNC(=O)[C@@H]1CC[C@@H](n2c(-c3ccc4cnccc4c3)nc3ccc(C(=O)NCc4cccc(C(N)=O)c4)cc32)C1 — remaining binding (binding; competition with immobilised ligand; 1 µM): 100%
CCC(=O)N[C@H]1CC[C@@H](C(=O)N(C)c2ccc(-c3nc4ccccc4o3)cc2)C1 — remaining binding (cell-free assay; competition with immobilised ligand; 1 µM): 88%
CCN1CCN(Cc2ccc(C(=O)Nc3ccc(C)c(Oc4ccc5c(c4)CC(=O)N5)c3)cc2C(F)(F)F)CC1 — remaining binding (binding; competition with immobilised ligand; 1 µM): 100%
CC1=C(C#N)[C@@H](c2ccc3[nH]nc(C)c3c2)C(C#N)=C(c2ccc(Cl)cc2)N1 — remaining binding (cell-free assay; competition with immobilised ligand; 1 µM): 100%
F[C@@H]1CCN(c2nccc(-c3cnn4ncccc34)n2)C1 — remaining binding (binding; 1 µM): 100%
Cc1cc(-n2nc(Cc3cc(F)cc(C(F)(F)F)c3)nc2C)ccc1C(N)=O — remaining binding (cell-free assay; competition with immobilised ligand; 1 µM): 100%
CC1CCCN1c1nccc(-c2cnn3ncccc23)n1 (stereo not shown) — remaining binding (binding; 1 µM): 95%
COc1ncc2cc3ccccc3nc2c1C#N — remaining binding (cell-free assay; competition with immobilised ligand; 5 µM): 89%
O=C(c1ccc(Nc2nccc(-c3cc4ccccc4s3)n2)cc1)N1CCC(N2CCCC2)CC1 — remaining binding (binding; competition with immobilised ligand; 1 µM): 80%
C[C@@H]1CN(c2cc(-c3nn(C)c4ccc(OC5(C)CC5)cc34)ncn2)C[C@H](C)O1 — remaining binding (cell-free assay; competition with immobilised ligand; 1 µM): 74%
CN(C)c1nccc(-c2cnc3ncccn23)n1 — remaining binding (binding; 1 µM): 67%
C=CC(=O)N1CCC(C(=O)NCC(=O)N2CCN(c3nc(-c4cnc(N)nc4C(F)F)nc(N4CCOCC4)n3)CC2)CC1 — remaining binding (binding; competition with immobilised ligand; 1 µM): 100%
CN(CCCC(F)(F)F)c1nccc(-c2cnn3ncccc23)n1 — remaining binding (binding; 1 µM): 100%
Cc1cnc(Nc2ccc(C(=O)N3CCC(N4CCCC4)CC3)cc2)nc1-c1cc2ccccc2s1 — remaining binding (binding; competition with immobilised ligand; 1 µM): 22%
